Experimental data from publication PMC5952261 (ACS Infectious Diseases, 2018).
≈ marks a conversion by molar mass, not a printed value. Positions of bridges follow the written chain, without caps; N, C: chain ends. Non-standard residues stand in square brackets, D forms with d. Residues, ends and D or L forms follow the SMILES beside them. *: point of attachment. X1 = CC[C@H](C)CCCCC(=O)*; Dab = NCC[C@H](N)C(=O)O

Assays:
P. aeruginosa ATCC 27853 = assay: MIC in CAMHB; assay type: cell-based, Pseudomonas aeruginosa; conditions: polymyxin susceptible, 10^6 CFU/mL, 18 h, 37 °C, visible growth
[1] = tested on: P. aeruginosa FADDI-PA002; assay: MIC in CAMHB; assay type: cell-based, Pseudomonas aeruginosa; conditions: polymyxin susceptible, 10^6 CFU/mL, 18 h, 37 °C, visible growth
[2] = tested on: P. aeruginosa FADDI-PA022; assay: MIC in CAMHB; assay type: cell-based, Pseudomonas aeruginosa; conditions: polymyxin susceptible, 10^6 CFU/mL, 18 h, 37 °C, visible growth
[3] = tested on: P. aeruginosa FADDI-PA091; assay: MIC in CAMHB; assay type: cell-based, Pseudomonas aeruginosa; conditions: polymyxin susceptible, 10^6 CFU/mL, 18 h, 37 °C, visible growth
[4] = tested on: P. aeruginosa FADDI-PA025; assay: MIC in CAMHB; assay type: cell-based, Pseudomonas aeruginosa; conditions: polymyxin susceptible, 10^6 CFU/mL, 18 h, 37 °C, visible growth
[5] = tested on: P. aeruginosa FADDI-PA001; assay: MIC in CAMHB; assay type: cell-based, Pseudomonas aeruginosa; conditions: polymyxin susceptible, 10^6 CFU/mL, 18 h, 37 °C, visible growth
[6] = tested on: P. aeruginosa FADDI-PA038; assay: MIC in CAMHB; assay type: cell-based, Pseudomonas aeruginosa; conditions: polymyxin susceptible, 10^6 CFU/mL, 18 h, 37 °C, visible growth
[7] = tested on: P. aeruginosa FADDI-PA093; assay: MIC in CAMHB; assay type: cell-based, Pseudomonas aeruginosa; conditions: polymyxin resistant, 10^6 CFU/mL, 18 h, 37 °C, visible growth
[8] = tested on: P. aeruginosa FADDI-PA066; assay: MIC in CAMHB; assay type: cell-based, Pseudomonas aeruginosa; conditions: polymyxin resistant CF isolate, 10^6 CFU/mL, 18 h, 37 °C, visible growth
[9] = tested on: P. aeruginosa FADDI-PA065; assay: MIC in CAMHB; assay type: cell-based, Pseudomonas aeruginosa; conditions: polymyxin resistant, 10^6 CFU/mL, 18 h, 37 °C, visible growth
[10] = tested on: P. aeruginosa FADDI-PA070; assay: MIC in CAMHB; assay type: cell-based, Pseudomonas aeruginosa; conditions: polymyxin resistant, 10^6 CFU/mL, 18 h, 37 °C, visible growth
[11] = tested on: P. aeruginosa FADDI-PA069; assay: MIC in CAMHB; assay type: cell-based, Pseudomonas aeruginosa; conditions: polymyxin resistant, 10^6 CFU/mL, 18 h, 37 °C, visible growth
[12] = tested on: P. aeruginosa FADDI-PA068; assay: MIC in CAMHB; assay type: cell-based, Pseudomonas aeruginosa; conditions: polymyxin resistant, 10^6 CFU/mL, 18 h, 37 °C, visible growth
[13] = tested on: P. aeruginosa FADDI-PA062; assay: MIC in CAMHB; assay type: cell-based, Pseudomonas aeruginosa; conditions: polymyxin resistant, 10^6 CFU/mL, 18 h, 37 °C, visible growth
[14] = tested on: P. aeruginosa FADDI-PA060; assay: MIC in CAMHB; assay type: cell-based, Pseudomonas aeruginosa; conditions: polymyxin resistant, 10^6 CFU/mL, 18 h, 37 °C, visible growth
[15] = tested on: polymyxin-sensitive P. aeruginosa isolates; assay: MIC in CAMHB, panel summary; assay type: cell-based, Pseudomonas aeruginosa; conditions: range over the panel of Table 1, CAMHB
[16] = tested on: P. aeruginosa CF isolate FADDI-PA066; assay: Cell viability, planktonic growth in artificial sputum media; assay type: cell-based, Pseudomonas aeruginosa; conditions: up to 128 mg/L
[17] = tested on: P. aeruginosa FADDI-PA020; assay: Impact of sputum biomolecules on lipopeptide activity in CAMHB; assay type: cell-based, Pseudomonas aeruginosa; conditions: lipopeptide 2 mg/L, 3 h, colony counts; for impact of DNA on antibacterial activity: DNA 125 mg/L; for impact of F-actin/DNA on antibacterial activity: F-actin/DNA 125 mg/L
Outline: (§1)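 Mid-log cultures (OD500 0.4–0.6; 37 °C, 180 rpm) were diluted to OD ~0.05 in CAMHB. Test compound at 2 mg/L was coincubated for 3 h in 24-well plates with one biomolecule at 125 mg/L: F-actin/DNA, DNA, mucin, phospholipids, surfactant or LPS. Samples were spiral-plated and incubated overnight at 37 °C, and colonies were counted automatically. Detection limit 10 CFU/mL.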

[18] = tested on: P. aeruginosa FADDI-PA021; assay: as above; assay type: cell-based, Pseudomonas aeruginosa; conditions: lipopeptide 2 mg/L, 3 h, colony counts; for impact of DNA on antibacterial activity: DNA 125 mg/L; for impact of F-actin/DNA on antibacterial activity: F-actin/DNA 125 mg/L
Outline: as §1

[19] = tested on: P. aeruginosa FADDI-PA066; assay: as above; assay type: cell-based, Pseudomonas aeruginosa; conditions: lipopeptide 2 mg/L, 3 h, colony counts; for impact of F-actin/DNA on antibacterial activity: F-actin/DNA 125 mg/L; for impact of mucin on antibacterial activity: mucin 125 mg/L (50% (w/v)); for impact of phospholipids on antibacterial activity: phospholipids 125 mg/L
Outline: as §1

mucin = conditions: dialysis; ref Huang et al., 32; cited from earlier work
[20] = tested on: P. aeruginosa FADDI-PA092; assay: MIC in CAMHB; assay type: cell-based, Pseudomonas aeruginosa; conditions: polymyxin resistant, 10^6 CFU/mL, 18 h, 37 °C, visible growth
[21] = tested on: P. aeruginosa FADDI-PA066; assay: Transmission electron microscopy of cells growing in biofilm; assay type: cell-based, Pseudomonas aeruginosa; conditions: 1× MIC (colistin 128 mg/L; octapeptin A3 16 mg/L), 1 h, 37 °C

Row | Compound | minimum inhibitory concentration (P. aeruginosa ATCC 27853) | minimum inhibitory concentration [1] | minimum inhibitory concentration [2] | minimum inhibitory concentration [3] | minimum inhibitory concentration [4] | minimum inhibitory concentration [5] | minimum inhibitory concentration [6] | minimum inhibitory concentration [8] | MICs against the polymyxin-sensitive isolates [15] | activity (reduction of cell viability), in words [16] | impact of DNA on antibacterial activity [17] | impact of F-actin/DNA on antibacterial activity [17] | impact of DNA on antibacterial activity [18] | impact of F-actin/DNA on antibacterial activity [18] | impact of F-actin/DNA on antibacterial activity [19] | impact of mucin on antibacterial activity [19] | impact of phospholipids on antibacterial activity [19] | binding to mucin (mucin) | also measured
1 | CC[C@H](C)CCCCC(=O)N[C@@H](CCN)C(=O)N[C@H](C(=O)N[C@@H](CCN)C(=O)N[C@H]1CCNC(=O)[C@H]([C@@H](C)O)NC(=O)[C@H](CCN)NC(=O)[C@H](CCN)NC(=O)[C@H](CC(C)C)NC(=O)[C@@H](Cc2ccccc2)NC(=O)[C@H](CCN)NC1=O)[C@@H](C)O [polymyxin B] (X1-[Dab]T[Dab][Dab][Dab][dF]L[Dab][Dab]T; lactam 4-C (inferred); N-terminus assumed) | 0.5 mg/L (≈ 0.415 µM) | 0.5 mg/L (≈ 0.415 µM) | 1 mg/L (≈ 0.831 µM) | 1 mg/L (≈ 0.831 µM) | 2 mg/L (≈ 1.66 µM) | 0.5 mg/L (≈ 0.415 µM) | 1 mg/L (≈ 0.831 µM) | 32 mg/L (≈ 26.6 µM) | 0.25 to 4 mg/L | inactive even at 128 mg/L | marginally impacted | only marginally affected | marginally impacted | inhibited | marginally inhibited | not noticeable | not discernible | avidly bind | minimum inhibitory concentration [7]: 32 mg/L (≈ 26.6 µM); minimum inhibitory concentration [9]: >32 mg/L; minimum inhibitory concentration [10]: >32 mg/L; minimum inhibitory concentration [11]: >32 mg/L; minimum inhibitory concentration [12]: >32 mg/L; minimum inhibitory concentration [13]: >32 mg/L; minimum inhibitory concentration [14]: >128 mg/L
2 | CC[C@H](C)CCCCC(=O)N[C@@H](CCN)C(=O)N[C@H](C(=O)N[C@@H](CCN)C(=O)N[C@H]1CCNC(=O)[C@H]([C@@H](C)O)NC(=O)[C@H](CCN)NC(=O)[C@H](CCN)NC(=O)[C@H](CC(C)C)NC(=O)[C@@H](CC(C)C)NC(=O)[C@H](CCN)NC1=O)[C@@H](C)O [colistin] (X1-[Dab]T[Dab][Dab][Dab][dL]L[Dab][Dab]T; lactam 4-C (inferred); N-terminus assumed) | 1 mg/L (≈ 0.855 µM) | 0.25 mg/L (≈ 0.214 µM) | 1 mg/L (≈ 0.855 µM) | 0.5 mg/L (≈ 0.428 µM) | 2 mg/L (≈ 1.71 µM) | 0.5 mg/L (≈ 0.428 µM) | 1 mg/L (≈ 0.855 µM) | >128 mg/L | 0.25 to 4 mg/L | inactive even at 128 mg/L | marginally impacted | only marginally affected | marginally impacted | inhibited | no impact | not noticeable | not discernible | avidly bind | minimum inhibitory concentration [20]: 16 mg/L (≈ 13.7 µM); effect on bacterial outer membrane (TEM) [21]: blebbing effect with vesicular protrusions from the outer membrane
